procasp3 activ: activates human procaspase-3; P42574; recombinant procaspase-3 D3A, Ac-DEVD-pNA absorbance 405 nm; activation, % at 8.5 µM; 0.11% of 330,000 active;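 active means activation above the mean of all tested compounds plus 3 SD, cut at about 21% in these data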
Target sequence (P42574 whole entry D9A/D28A/D175A): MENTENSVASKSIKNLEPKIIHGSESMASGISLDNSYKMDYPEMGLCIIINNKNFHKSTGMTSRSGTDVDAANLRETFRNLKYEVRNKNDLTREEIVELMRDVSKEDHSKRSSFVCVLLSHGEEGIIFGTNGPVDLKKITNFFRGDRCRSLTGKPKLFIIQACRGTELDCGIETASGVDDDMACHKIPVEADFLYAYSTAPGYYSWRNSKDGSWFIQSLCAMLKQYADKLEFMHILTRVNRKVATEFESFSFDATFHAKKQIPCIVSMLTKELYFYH
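Test system: Procaspase-3 D3A mutant, all three cleavage aspartates alanine | Dosing: Single dose, 8.5 µM nominal compound, 0.8% DMSO | Schedule: 1 h preincubation, 2 h reaction | Technique: 405 nm absorbance of p-nitroaniline, reads at 0 and 120 min | Repeats: One well per compound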
proCasp7 act: activates human procaspase-7, counter-screen for procaspase-3 activators. P55210. recombinant procaspase-7, Ac-DEVD-pNA absorbance 405 nm; D23A/D198A/D206A triple mutant, cannot self-cleave; scale: DMSO 0, 5 µM enzyme 100. activation, % at 8.5 µM. 0.093% of 330,000 active. AID 463210;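 active means percent activation above the screen-wide mean plus 3 SD, cut at about 25% in these data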
Target sequence (P55210 whole entry D23A/D198A/D206A): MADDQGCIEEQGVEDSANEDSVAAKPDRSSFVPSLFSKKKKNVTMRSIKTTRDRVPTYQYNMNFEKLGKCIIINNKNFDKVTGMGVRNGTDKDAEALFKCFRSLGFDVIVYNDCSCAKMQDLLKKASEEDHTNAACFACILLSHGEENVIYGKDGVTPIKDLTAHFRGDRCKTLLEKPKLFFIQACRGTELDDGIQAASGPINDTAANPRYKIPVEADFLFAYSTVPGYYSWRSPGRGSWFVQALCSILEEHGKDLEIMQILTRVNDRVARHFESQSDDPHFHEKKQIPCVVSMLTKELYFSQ
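buffer or medium = Zinc-free HEPES/NaCl buffer, pH 7.4 | material = Procaspase-7 triple mutant (PC-7 D3A) | input = 2 µM procaspase-7 mutant as dispensed | signal = Epi-absorbance of released pNA at 405 nm, two timepoints | timing = 1 h preincubation, 2 h reaction | replicates = singlicate compound testing | evaluation = % activation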
AHR activator: activators of human aryl hydrocarbon receptor | AHR-responsive luciferase reporter cells, luminescence | activation, % at 5 µM | 2.5% of 320,000 active; in the data active means activation above about 47%
PolyA inh: inhibitors of polyadenylation in S. cerevisiae. activity score, % at 12 µM. 0.02% of 300,000 active. S. cerevisiae SKY197-pL101 polyadenylation reporter, beta-gal luminescence; efflux-impaired pdr1/pdr3 knockout yeast; score 100 = 6 SD above DMSO;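 active means lowest replicate activity score at least 50, where 100 means six control SD above control mean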;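 further: yeast exposed to compound for 9 h at 30 °C; higher score means more reporter readthrough which indicates perturbed polyadenylation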
Each line names hits and unclear results; the compound was inactive in the other large screens. Most compounds without a hit are left out; they make up all but 2.6% or so of the library.

COc1cccc(Cn2nnc(C(=O)Nc3ccc(C)cc3)c2N)c1	none
CCc1c(C)nc2ncnn2c1N1CCN(S(=O)(=O)c2ccc(OC)cc2)CC1	none
Nc1ccc2c3c(cccc13)C(=O)N(c1ccccc1)C2=O	none (no result: procasp3 activ, proCasp7 act, AHR activator)
O=C(Cc1ccc(Cl)cc1)NCCCNC(=O)c1cccnc1	none
Cn1c(N/N=C/c2c[nH]c3ccccc23)nc2ccccc21	AHR activator 56.2
O=C(O)CCCN1C(=O)c2cccc3cccc(c23)C1=O	none
COc1cc2ccccc2cc1C(=O)Nc1ccc(Cl)cn1	AHR activator 52.5
CC1CN(C(=O)Nc2ccc3c(c2)OCO3)CC(C)O1 (stereo not drawn)	AHR activator 51.9
O=C(Nc1cnc2ccccc2c1)c1cccc(-n2cnnn2)c1	AHR activator 58.6
COc1ccccc1/C=N/NC(=O)c1ccc2c(c1)OCO2	AHR activator 51
COc1cc(NC(=O)CN2CCN(S(=O)(=O)/C=C/c3ccccc3)CC2)cc(OC)c1OC	none (no result: PolyA inh)
N#Cc1cc2c(=O)n3ccccc3nc2n(CCCn2ccnc2)c1=N	AHR activator 102
O=C(Nc1ccccc1)c1ccc(=O)n(Cc2cccc(Cl)c2)c1	none
COc1ccc(/C=C/C(=O)OCC(=O)Nc2cc3oc4ccccc4c3cc2OC)cc1	none
CC(=O)c1c(C)[nH]c(C(=O)Nc2ccccn2)c1C	AHR activator 71.0
COc1cccc(/C=N/n2c(SC)nnc2-c2ccccc2)c1OC	AHR activator 61.4
COc1ccccc1N1C(=O)c2ccccc2NC1c1ccncc1 (stereo not drawn)	none
Cc1cccc(NC(=S)Nc2cccc3ccccc23)c1	AHR activator 63
Nc1nnc(-c2ccc(F)cc2)s1	none
O=C(Cc1ccccc1)NCC(=O)N/N=C/c1ccc(Cl)cc1	none
C=CCc1cccc(/C=N/NC(=O)c2ccccc2OC)c1O	AHR activator 76.9
Cc1cccc(/C=N\Nc2cn[nH]c(=O)c2Cl)c1	none
OCCNc1nc(Nc2ccccc2)nc2ccccc12	AHR activator 51
Cc1cc(-c2csc(Nc3ccccn3)n2)ccc1F	AHR activator 65.5
CCn1c(=N)n(CC(=O)c2ccc(Cl)c(Cl)c2)c2ccccc21	AHR activator 64.9
Cc1ccc(/C=C\c2nccc3c2[nH]c2ccccc23)cc1	AHR activator 51.2
COC(=O)c1[nH]c2cc(C)ccc2c1NC(=O)CN1CCN(C(=O)c2ccco2)CC1	AHR activator 67
COc1cc2ccccc2cc1C(=O)N1CC(C)CC(C)C1 (stereo not drawn)	none
Nc1c(Cl)cc(C2=NCCn3c2c2ccc(C(F)(F)F)cc2[n+]3[O-])cc1Cl	AHR activator 54.5
Clc1ccc(C2=NCCn3nc4ccccc4c32)cc1	AHR activator 79.2
COc1ccc(-c2cn[nH]c2-c2ccc(OCc3ccc([N+](=O)[O-])cc3)cc2O)cc1	AHR activator 51.1
CN(C)c1ccc(NC(=O)CSc2nc(C3CC3)nc3ccccc23)cc1	none
CCc1ccc(-c2cn(C3CCCCC3)c(=S)[nH]2)cc1	AHR activator 62.5
COc1ccc(Nc2ccc(C(F)(F)F)cc2[N+](=O)[O-])cn1	none
CC1=NN(c2ccccc2)C(=O)/C1=C/c1c(O)n(-c2ccc(F)c(Cl)c2)[nH]c1=O	AHR activator 49.4
CN(C)/C=N/c1nc(-c2ccc3ccccc3c2)cs1	none
O=C(Nc1ccccc1C(=O)NCCc1ccccc1)c1cnccn1	AHR activator 61
O=C1c2cccc3cccc(c23)C(=O)N1CCCN(C(=O)c1cccs1)c1cccc(F)c1	AHR activator 51.3
Cc1cc(C)c(C(=O)N2CCCC(Nc3ccc(C)c(C)c3)C2)o1 (stereo not drawn)	AHR activator 63
COc1cc(C(=O)N(CCN(C)C)CC2CCCN(Cc3ccccc3F)C2)ccc1C (stereo not drawn)	none
CCn1nc(NC(=O)c2cccs2)c2cc3ccccc3nc21	AHR activator 48.0
NNC(=O)c1sc(-c2ccc(Cl)cc2)cc1N	AHR activator 47.8
O=C(NCCOc1ccc(Cl)cc1)c1cccc(S(=O)(=O)N2CCCC2)c1	none (no result: PolyA inh)
COc1ccccc1N=Nc1c(C)[nH][nH]c1=O	none
Cn1cccc1C1C=C(c2ccc(C(C)(C)C)cc2)Nc2ncnn21 (stereo not drawn)	AHR activator 66.5
CCOc1ccccc1N=CC1=C(O)CC(c2ccccc2)CC1=O (stereo not drawn)	PolyA inh inconclusive
Cc1cc(NC(=O)c2cccc(Oc3ccccc3)c2)n[nH]1	AHR activator 65.8
Nn1c(-c2ccccc2)nc2cc(Cl)ccc2c1=O	AHR activator 52.5
O=C(c1ccccc1NS(=O)(=O)c1cccc([N+](=O)[O-])c1)N1CCOCC1	procasp3 activ 26.2
C/C(=N\Nc1nccnc1Cl)c1ccc(O)c(C)c1	none
CCOCCCN(C(=O)Cn1nnc(-c2ccc(C)o2)n1)C(C(=O)NC1CCCC1)c1ccc(C)o1 (stereo not drawn)	none (no result: procasp3 activ, proCasp7 act, AHR activator)
CC(NC(=O)c1ccco1)C(=O)NC(C)c1cc(F)c(Cl)cc1Cl (stereo not drawn)	none
Cn1nccc1C(=O)Oc1cccc(/C=N/NC(=O)c2ccccc2O)c1	AHR activator 69.5
COc1ccc2nc(NC(=O)c3ccc([N+](=O)[O-])o3)sc2c1	AHR activator 52.1
CC(=O)Nc1ccc(Nc2nc(-c3sc(C)nc3C)cs2)cc1	none
Cc1ccc(S(=O)(=O)/N=C(/Nc2c(C)cccc2C)c2ccccc2)cc1	none (no result: PolyA inh)
Cc1ccc(NCC(=O)Nc2cccc(S(=O)(=O)N(C)C)c2)cc1S(=O)(=O)N1CCCCCC1	none
Nc1ccc2nc(-c3cccnc3)[nH]c2c1	none
O=C(Nc1cccc(/C=C/c2ccccn2)c1)c1cc(Cl)ccn1	none
CCOC(=O)c1c(C)[nH]c(C)c1S(=O)(=O)N1CCN(c2ccc([N+](=O)[O-])cc2)CC1	none
COc1cc(-c2cc(=O)c3ccccc3o2)ccc1O	AHR activator 77.4
Cc1cc(NC(=O)CSc2n[nH]c(-c3ccc(Cl)cc3Cl)n2)no1	none (no result: PolyA inh)
CCC(=O)c1ccc(Oc2nc3c(c(=O)n(C)c(=O)n3C)n2CC)cc1	AHR activator 60.8
CN(C(=O)c1cccs1)c1ccc(OCC(=O)Nc2ccc(C(=O)O)cc2)cc1	none
CSc1ccc(C2N=C(c3ccccc3)NO2)cc1 (stereo not drawn)	AHR activator 58
CC(=O)c1cccc(NC(=O)N2CCCC2C(=O)Nc2ccc3c(c2)OCO3)c1 (stereo not drawn)	none
OCCNc1nc(Nc2ccc(Br)cc2)nc2ccccc12	none
Cc1ccc(-c2nn3c(C)nnc3s2)cc1NC(=O)CSc1ccc(Cl)cc1	PolyA inh 88
O=C(NNC(=S)Nc1ccccc1Cl)c1ccccc1Br	none (no result: procasp3 activ, proCasp7 act, AHR activator)
COC(=O)c1ccc(COC(=O)C2CCN(S(=O)(=O)c3ccc(C)c(C)c3)CC2)o1	none
CCOc1cc(/C=C(/NC(C)=O)C(=O)O)cc(Cl)c1OCc1ccc(Br)cc1	none
O=C(CNC1CCCCC1)Nc1ccc([N+](=O)[O-])cc1C(=O)Nc1ccccc1F	AHR activator 47.5

From PubChem
